# Results taken from the M2OR odorant receptor database.
# Residue numbers refer to the chain shown, from its start.
# Target: T1, OR2B6 (Homo sapiens) (UniProt P58173)
# T1 sequence (whole entry): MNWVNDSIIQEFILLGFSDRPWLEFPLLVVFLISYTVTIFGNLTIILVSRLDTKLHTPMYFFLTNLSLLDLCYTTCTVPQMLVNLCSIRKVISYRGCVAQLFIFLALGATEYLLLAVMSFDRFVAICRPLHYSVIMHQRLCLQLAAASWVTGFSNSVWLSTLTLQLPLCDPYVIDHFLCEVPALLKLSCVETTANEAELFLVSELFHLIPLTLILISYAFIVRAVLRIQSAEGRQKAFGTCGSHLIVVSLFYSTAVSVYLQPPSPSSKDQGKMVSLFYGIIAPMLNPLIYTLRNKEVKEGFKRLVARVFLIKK
# Settings: stereoisomer not certain
# In short: (§1)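 Each receptor–molecule pair is labelled responsive or non-responsive (inactive) according to whether the original authors judged the measured signal statistically different from baseline. The data were taken from the main text and supplementary material of published papers and checked for typos and inconsistencies. Assay methods differed by source, with transient luciferase assays in mammalian cell lines being common.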
# 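Note: active if original authors judged signal statistically different from baseline.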
row,Structure (SMILES),odorant receptor agonist call
1,CC1=C(O)C(=O)OC1C (stereo not given),inactive
2,CC1=NC(C)C(C)S1 (stereo not given),inactive
3,CC1=C(O)C(=O)C(C)O1 (stereo not given),inactive
4,CCCCCCC=CCCC=O,inactive

# System: T2, OR2BB
# T2 sequence (whole entry): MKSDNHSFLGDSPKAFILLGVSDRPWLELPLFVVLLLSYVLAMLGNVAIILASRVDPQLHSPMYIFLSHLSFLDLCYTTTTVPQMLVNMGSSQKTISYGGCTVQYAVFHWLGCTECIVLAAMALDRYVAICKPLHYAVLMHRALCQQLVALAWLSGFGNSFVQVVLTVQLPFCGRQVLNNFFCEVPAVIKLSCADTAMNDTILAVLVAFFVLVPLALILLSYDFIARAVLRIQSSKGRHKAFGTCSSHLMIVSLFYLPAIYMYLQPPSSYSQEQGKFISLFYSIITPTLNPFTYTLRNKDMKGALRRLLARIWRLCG
# Settings: stereoisomer not certain
# In short: as §1
row,Structure (SMILES),odorant receptor agonist call
1,CC1=C(O)C(=O)OC1C (stereo not given),inactive
2,CC1=NC(C)C(C)S1 (stereo not given),inactive
3,CC1=C(O)C(=O)C(C)O1 (stereo not given),inactive
4,CCCCCCC=CCCC=O,inactive

# System: T3, OR2BB
# T3 sequence (whole entry): T2 sequence (whole entry) with D223G
# Settings: stereoisomer not certain
# In short: as §1
row,Structure (SMILES),odorant receptor agonist call
1,CC1=C(O)C(=O)OC1C (stereo not given),inactive
2,CC1=NC(C)C(C)S1 (stereo not given),inactive
3,CC1=C(O)C(=O)C(C)O1 (stereo not given),inactive
4,CCCCCCC=CCCC=O,inactive

# Target: T4, OR2C1 (Homo sapiens) (UniProt O95371)
# T4 sequence (whole entry): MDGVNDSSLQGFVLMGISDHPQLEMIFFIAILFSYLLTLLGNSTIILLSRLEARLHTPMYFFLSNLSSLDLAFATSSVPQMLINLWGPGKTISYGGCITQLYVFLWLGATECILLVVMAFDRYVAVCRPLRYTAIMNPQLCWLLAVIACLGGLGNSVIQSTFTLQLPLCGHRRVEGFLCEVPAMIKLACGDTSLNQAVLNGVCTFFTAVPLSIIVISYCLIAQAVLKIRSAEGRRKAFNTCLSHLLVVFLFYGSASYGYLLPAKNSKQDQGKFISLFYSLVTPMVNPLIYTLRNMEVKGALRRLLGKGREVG
# Settings: stereoisomer not certain
# In short: as §1
row,Structure (SMILES),odorant receptor agonist call
1,CC1=C(O)C(=O)OC1C (stereo not given),inactive
2,CC1=NC(C)C(C)S1 (stereo not given),inactive
3,CC1=C(O)C(=O)C(C)O1 (stereo not given),inactive
4,CCCCCCC=CCCC=O,inactive

# System: T5, OR2C1
# T5 sequence (whole entry): T4 sequence (whole entry) with C149W
# Settings: stereoisomer not certain
# In short: as §1
row,Structure (SMILES),odorant receptor agonist call
1,CC1=C(O)C(=O)OC1C (stereo not given),inactive
2,CC1=NC(C)C(C)S1 (stereo not given),inactive
3,CC1=C(O)C(=O)C(C)O1 (stereo not given),inactive
4,CCCCCCC=CCCC=O,inactive
